Assay results published in ChEMBL document CHEMBL2331355, “Synthesis, structure activity relationship and mode of action of 3-substitutedphenyl-1-(2,2,8,8-tetramethyl-3,4,9,10-tetrahydro-2H,8H-pyrano[2,3-f]chromen-6-yl)-propenones as novel anticancer agents in human leukaemia HL-60 cells” (Eur J Med Chem, 2013).
The source made the active and inactive calls. No cut-off for these calls is given here.

Assays:
[1] = system: HL-60; assay: Cell cycle arrest in human HL60 cells assessed as S phase cells at 15 uM after 24 hrs by PI staining-based flow cytometric analysis (reference value: 49%); type: functional
[2] = system: HL-60; assay: Cell cycle arrest in human HL60 cells assessed as G2/M phase cells at 5 uM after 24 hrs by PI staining-based flow cytometric analysis (reference value: 3%); type: functional
[3] = system: HL-60; assay: Growth inhibition of human HL60 cells at 50 uM after 48 hrs by MTT assay; type: functional; settings: HL-60, 48 h, read-out: GI
Method in brief: (§1)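 Single-concentration MTT screen at 50 µM over 48 h in 96-well plates. Compounds giving >50% inhibition were rescreened at 30 µM. OD read at 570 nm, reference 620 nm. Result expressed as % growth inhibition versus untreated control. Mitomycin C, adriamycin or 5-fluorouracil used as positive controls. Mean ± SD of three independent experiments.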

[4] = system: HL-60; assay: Induction of apoptosis in human HL60 cells assessed as accumulation of sub-G0/G1 phase cells after 24 hrs by PI-staining based flow cytometric analysis; type: functional, cell-based
[5] = system: Caco-2; assay: Growth inhibition of human Caco2 cells at 30 uM after 48 hrs by MTT assay; type: functional, cell-based; method in brief: as §1
[6] = system: PC-3; assay: Cytotoxicity against human PC3 cells after 48 hrs by MTT assay; type: functional, cell-based; settings: PC-3, 48 h
Method in brief: (§2)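 MTT assay in 96-well plates, 48 h exposure across 1–100 µM. OD read at 570 nm against a 620 nm reference. Untreated control OD taken as 100% viability. IC50 derived from the concentration–response curves. Mean ± SD, n = 8 wells, from three independent experiments.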

[7] = system: HL-60; assay: Induction of apoptosis in human HL60 cells assessed as nuclear condensation after 24 hrs by Hoechst 33258 staining; type: functional, cell-based
Method in brief: (§3)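 HL-60 cells (1 × 10⁶/2 ml) treated 24 h at 15 and 20 µM, pelleted at 300 g and washed. Stained with Hoechst 33258, then examined under an inverted fluorescence microscope (10×, UV excitation) for nuclear condensation, blebbing and apoptotic bodies.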

[8] = system: Caco-2; assay: Growth inhibition of human Caco2 cells at 50 uM after 48 hrs by MTT assay; type: functional; settings: Caco-2, 48 h, read-out: GI; method in brief: as §1
[9] = system: HL-60; assay: Cytotoxicity against human HL60 cells after 48 hrs by MTT assay; type: functional, cell-based; settings: HL-60, 48 h; method in brief: as §2
[10] = system: HL-60; assay: Cell cycle arrest in human HL60 cells assessed as accumulation of G0/G1 phase cells at 5 uM after 24 hrs by PI staining-based flow cytometric analysis (reference value: 48%); type: functional
[11] = system: ASPC1; assay: Growth inhibition of human AsPC1 cells at 30 uM after 48 hrs by MTT assay; type: functional, cell-based; method in brief: as §1
[12] = system: MCF7; assay: Growth inhibition of human MCF7 cells at 50 uM after 48 hrs by MTT assay; type: functional; settings: MCF7, 48 h, read-out: GI; method in brief: as §1
[13] = system: HL-60; assay: Cell cycle arrest in human HL60 cells assessed as accumulation of G0/G1 phase cells after 24 hrs by PI staining-based flow cytometric analysis; type: functional
[14] = system: HL-60; assay: Induction of apoptosis in human HL60 cells at 10 uM after 24 hrs by PI-staining based flow cytometric analysis (reference value: 0.7 %); type: functional
[15] = system: HL-60; assay: Cell cycle arrest in human HL60 cells assessed as decrease in G2/M phase cells after 24 hrs by PI staining-based flow cytometric analysis; type: functional
[16] = system: HL-60; assay: Cell cycle arrest in human HL60 cells assessed as G2/M phase cells at 10 uM after 24 hrs by PI staining-based flow cytometric analysis (reference value: 3%); type: functional
[17] = system: HL-60; assay: Growth inhibition of human HL60 cells at 30 uM after 48 hrs by MTT assay; type: functional, cell-based; method in brief: as §1
[18] = system: HL-60; assay: Cell cycle arrest in human HL60 cells assessed as G2/M phase cells at 20 uM after 24 hrs by PI staining-based flow cytometric analysis (reference value: 3%); type: functional
[19] = system: HL-60; assay: Induction of mitochondrial membrane potential loss in human HL60 cells at 20 uM after 24 hrs by rhodamine-123 staining method (reference value: 7%); type: functional
Method in brief: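 HL-60 cells (1 × 10⁶/2 ml/well) treated 24 h at 15 or 20 µM, then incubated with rhodamine-123 (200 nM) for 40 min. Loss of dye uptake measured by flow cytometry. Camptothecin (4 µM, 6 h) as positive control. Representative of three experiments.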

[20] = system: HL-60; assay: Cell cycle arrest in human HL60 cells assessed as G2/M phase cells at 15 uM after 24 hrs by PI staining-based flow cytometric analysis (reference value: 3%); type: functional
[21] = system: ASPC1; assay: Growth inhibition of human AsPC1 cells at 50 uM after 48 hrs by MTT assay; type: functional; settings: ASPC1, 48 h, read-out: GI; method in brief: as §1
[22] = system: HL-60; assay: Cytotoxicity against human HL60 cells after 24 hrs by MTT assay; type: functional, cell-based; settings: HL-60, 24 h
Method in brief: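 HL-60 cells exposed 24 h to a range of concentrations, then MTT reduction measured. Untreated control OD taken as 100% viability; IC50 derived from the curve. Mean ± SD, n = 8 wells, three independent experiments.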

[23] = system: HL-60; assay: Induction of apoptosis in human HL60 cells at 20 uM after 24 hrs by PI-staining based flow cytometric analysis (reference value: 0.7 %); type: functional
[24] = system: MCF7; assay: Growth inhibition of human MCF7 cells at 30 uM after 48 hrs by MTT assay; type: functional, cell-based; method in brief: as §1
[25] = system: HL-60; assay: Induction of apoptosis in human HL60 cells assessed as nuclear blebbing after 24 hrs by Hoechst 33258 staining; type: functional, cell-based; method in brief: as §3
[26] = system: MIA PaCa-2; assay: Cytotoxicity against human MIAPaCa2 cells after 48 hrs by MTT assay; type: functional, cell-based; settings: MIA PaCa-2, 48 h; method in brief: as §2
[27] = system: PC-3; assay: Growth inhibition of human PC3 cells at 30 uM after 48 hrs by MTT assay; type: functional, cell-based; method in brief: as §1
[28] = system: HL-60; assay: Induction of apoptosis in human HL60 cells at 5 uM after 24 hrs by PI-staining based flow cytometric analysis (reference value: 0.7 %); type: functional
[29] = system: HL-60; assay: Cell cycle arrest in human HL60 cells assessed as accumulation of G0/G1 phase cells at 15 uM after 24 hrs by PI staining-based flow cytometric analysis (reference value: 48%); type: functional
[30] = system: HL-60; assay: Cell cycle arrest in human HL60 cells assessed as S phase cells at 10 uM after 24 hrs by PI staining-based flow cytometric analysis (reference value: 49%); type: functional
[31] = system: HL-60; assay: Cell cycle arrest in human HL60 cells assessed as decrease in S phase cells after 24 hrs by PI staining-based flow cytometric analysis; type: functional
[32] = system: HL-60; assay: Induction of apoptosis in human HL60 cells assessed as apoptotic bodies at 20 uM after 24 hrs by Hoechst 33258 staining; type: functional, cell-based; method in brief: as §3
[33] = system: Caco-2; assay: Cytotoxicity against human Caco2 cells after 48 hrs by MTT assay; type: functional, cell-based; settings: Caco-2, 48 h; method in brief: as §2
[34] = system: HL-60; assay: Induction of apoptosis in human HL60 cells assessed as DNA fragmentation at 20 uM after 24 hrs by SDS-PAGE analysis; type: functional, cell-based; settings: in the assay text read “agarose gel electrophoresis” for “SDS-PAGE analysis”
Method in brief: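 HL-60 cells (2 × 10⁶/3 ml/well) treated at 20 µM for 24 h. Lysed, then digested with RNase (400 µg/ml, 37 °C, 90 min) and proteinase K (200 µg/ml, 50 °C, 1 h). DNA extracted with phenol/chloroform/isoamyl alcohol and alcohol-precipitated. Run on 1.8% agarose gel at 70 V for 1 h, stained with ethidium bromide, and scored for laddering.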

| SMILES | Activity [1] | Activity [2] | inhibition of growth at 50 µM [3] | Activity [4] | growth inhibition (GI) [5] | IC50 [6] | Activity [7] | inhibition of growth at 50 µM [8] | IC50 [9] | Activity [10] | growth inhibition (GI) [11] | inhibition of growth at 50 µM [12] | Activity [13] | Activity [14] | Activity [15] | Activity [16] | growth inhibition (GI) [17] | Activity [18] | Activity [19] | Activity [20] | other results |
| --- | --- | --- | --- | --- | --- | --- | --- | --- | --- | --- | --- | --- | --- | --- | --- | --- | --- | --- | --- | --- | --- |
| CC1(C)CCc2cc(C(=O)/C=C/c3cccc([N+](=O)[O-])c3)c3c(c2O1)CCC(C)(C)O3 | 25% | 6% | 92% | Dose-dependent effect | Active | 8 µM | Dose-dependent effect | 93% | 11 µM | 46% | Active | 89% | Dose-dependent effect | 13% | Dose-dependent effect | 4% | Active | 3% | 48% | 4% | inhibition of growth at 50 µM [21]: 48%; IC50 [22]: 25 µM; Activity [23]: 58%; growth inhibition (GI) [24]: Active; Activity [25]: Dose-dependent effect; IC50 [26]: 18 µM; growth inhibition (GI) [27]: Active; Activity [28]: 3%; Activity [29]: 71%; Activity [30]: 42%; Activity [31]: Dose-dependent effect; Activity [32]: Active; IC50 [33]: 16 µM; Activity [34]: Active |
| CC1(C)CCc2cc(C(=O)/C=C/c3ccc([N+](=O)[O-])cc3)c3c(c2O1)CCC(C)(C)O3 | 43% | 9% | 91% | Dose-dependent effect | Active | 26 µM | Dose-dependent effect | 73% | 15 µM | 44% | Active | 52% | Dose-dependent effect | 14% | Dose-dependent effect | 4% | Active | 4% | 56% | 4% | inhibition of growth at 50 µM [21]: 27%; IC50 [22]: 23 µM; Activity [23]: 32%; growth inhibition (GI) [24]: Active; Activity [25]: Dose-dependent effect; IC50 [26]: 45 µM; growth inhibition (GI) [27]: Active; Activity [28]: 3%; Activity [29]: 53%; Activity [30]: 44%; Activity [31]: Dose-dependent effect; Activity [32]: Active; IC50 [33]: 28 µM; Activity [34]: Active |
